Assay results pooled from the literature.
Protocols differ between the studies behind these lines.
Target: Calcium/calmodulin-dependent protein kinase type II subunit gamma (CAMK2G, Homo sapiens, UniProt Q13555)

O=c1nc(-c2ccccn2)sc2ccccc12 — remaining binding (binding; competition with immobilised ligand; 1 µM): 96%
Cc1ccc(C(=O)Nc2ccc(CN3CCN(C)CC3)c(C(F)(F)F)c2)cc1C#Cc1cnc2cccnn12 — remaining signal (cell-free assay; 23.5 nM): 98%
CNC(=O)c1cc(Oc2ccc(NC(=O)Nc3ccc(Cl)c(C(F)(F)F)c3)cc2)ccn1 — inhibition (cell-free assay; 0.3 µM): 51%
CS(=O)(=O)CCNCc1ccc(-c2ccc3ncnc(Nc4ccc(OCc5cccc(F)c5)c(Cl)c4)c3c2)o1 — remaining signal (cell-free assay; 0.5 µM): 111%
COc1ccc2c(O[C@@H]3C[C@H]4C(=O)N[C@]5(C(=O)O)CC5/C=C\CCCCC[C@H](NC(=O)OC5CCCC5)C(=O)N4C3)cc(-c3csc(NC(=O)C(C)C)n3)nc2c1C (some centres unmarked) — remaining binding (cell-free assay; competition with immobilised ligand; 1 µM): 100%
O=C1NC(=O)c2cc(Nc3ccc(F)cc3)c(Nc3ccc(F)cc3)cc21 — remaining signal (cell-free assay; 0.5 µM): 101%
CC(C)(O)[C@H]1CC[C@H](Nc2ccc3ncc(-c4cccc(C(F)(F)F)c4)n3n2)CC1 — remaining activity (enzyme activity; inhibitor; 1 µM): 95.1%
CCCS(=O)(=O)Nc1ccc(F)c(C(=O)c2c[nH]c3ncc(-c4ccc(Cl)cc4)cc23)c1F — inhibition (enzyme activity; inhibitor; 1 µM): < 10%
Cc1nc(Cc2cccc(C(F)(F)F)c2)sc1-c1ccc(C(N)=O)nc1 — remaining binding (cell-free assay; competition with immobilised ligand; 1 µM): 93%
Cc1ccc(NC(=O)c2ccc(C)c(C(F)(F)F)c2)cc1C#Cc1nn(C2CCC(O)CC2)c2ncnc(N)c12 (centres unmarked) — remaining signal (cell-free assay; 10 µM): 90%
Cc1sc(C(=O)NC2COC2)cc1-n1cc(NC(=O)Nc2c(F)cccc2Cl)cn1 — remaining activity (enzyme activity; inhibitor; 10 µM): 102%
Cc1cc(NC(=O)c2cccc3cc(-c4cccc5[nH]nc(N)c45)ccc23)ccc1F — activity vs control (enzyme activity; inhibitor; 0.1 µM): 106%
CN(C)c1ncnc(-c2ccc3nc(Nc4cc(CN5CCN(C(=O)CC(F)(F)F)CC5)ccn4)[nH]c3c2)c1Cl — remaining binding (cell-free assay; competition with immobilised ligand; 1 µM): 100%
Cc1cnc(NC2CCOCC2)nc1-n1cnc(C(=O)NC(CN)c2cc(F)cc(Cl)c2)c1 (centres unmarked) — remaining activity (enzyme activity; inhibitor; radiometric; 1 µM): 88%
O=C(NC[C@@H]1[C@H]2CN(C(=O)OCc3cc(C(F)(F)F)cc(C(F)(F)F)c3)C[C@@H]12)c1ccc2[nH]nnc2c1 — remaining binding (cell-free assay; competition with immobilised ligand; 1 µM): 85%
CC(C)(C)c1nc2c(s1)c1nc(N)ncc1c1ccc(NS(=O)(=O)c3c(F)cccc3F)c(F)c12 — remaining activity (enzyme activity; inhibitor; radiometric; 1 µM): 118%
O=C(Nc1cnn(-c2csc(C(=O)NC3COC3)c2)c1)Nc1c(F)cccc1Cl — remaining activity (enzyme activity; inhibitor; 5 µM): 90.1%
CN([C@@H]1CCc2c(CC(=O)O)c3cc(S(C)(=O)=O)ccc3n2C1)S(=O)(=O)c1ccc(F)cc1 — remaining binding (cell-free assay; competition with immobilised ligand; 1 µM): 100%
C#Cc1cccc(Nc2ncnc3cc(OCCOC)c(OCCOC)cc23)c1 — remaining signal (cell-free assay; 0.5 µM): 115%
CN1CC(Oc2cnc(C#N)cc2-c2ccn3nc(NC(=O)C4CC4)cc3c2)C1 — inhibition (enzyme activity; inhibitor; 1 µM): 10%
